Shown are actives, neighbours in structure and some others; about 29% of the full set was active somewhere.
E coli WT exp: blocks growth of wild type E. coli BW25113; OD600 absorbance; growth inhibition, % at 100 µM; actives 0.15% (n = 98,000); AID 710;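 active = growth inhibition above about 50% at one test dose, limit read from the data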;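 note: growth measured after 20 h incubation at 37 °C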
CYP2C19 inhib: blocks human cytochrome P450 2C19; P33261; CYP2C19 Supersomes, luciferin-H EGE luminescence, 30 min; inhibition, % at 5 µM; actives 21% (n = 96,000);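 active = CYP2C19 inhibition above a set limit at 5 µM in the primary screen, cut at about 50% in these data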;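 note: plate controls were negative control wells for no effect and 2.5 mM tranylcypromine positive control for full effect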
Target sequence (P33261 whole entry, looked up): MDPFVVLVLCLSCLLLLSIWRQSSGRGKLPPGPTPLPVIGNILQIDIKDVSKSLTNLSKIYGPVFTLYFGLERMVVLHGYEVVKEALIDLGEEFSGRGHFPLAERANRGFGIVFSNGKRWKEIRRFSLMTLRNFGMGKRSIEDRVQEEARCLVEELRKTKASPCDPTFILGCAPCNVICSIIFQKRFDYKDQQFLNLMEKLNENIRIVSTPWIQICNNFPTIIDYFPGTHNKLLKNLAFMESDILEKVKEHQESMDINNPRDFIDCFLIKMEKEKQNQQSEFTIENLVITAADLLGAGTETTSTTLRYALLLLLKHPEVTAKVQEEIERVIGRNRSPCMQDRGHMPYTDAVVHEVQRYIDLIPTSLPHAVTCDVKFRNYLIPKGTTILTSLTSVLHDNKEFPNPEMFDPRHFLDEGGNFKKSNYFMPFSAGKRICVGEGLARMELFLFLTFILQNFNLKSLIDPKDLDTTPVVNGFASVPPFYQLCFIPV
Ecoli tolC: growth inhibitors of E. coli BW25113 tolC mutant; actives 2.2% (n = 65,000); AID 573; growth inhibition, % at 10 µM (by protocol); OD615;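 active = growth inhibition at or above a cutoff equal to the mean over every tested compound plus 3 SD, cut at about 60% in these data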;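 note: growth measured after 20 h incubation at 37 °C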
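Test system: tolC-deleted E. coli BW25113; medium: LB with kanamycin 50 µg/mL; compound: single-point testing at 10 µM; incubation: 20 h compound exposure of bacteria at 37 °C; signal: OD at 615 nm; evaluation: growth inhibition in percent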
CYP2C9 activ: CYP2C9 (human) activation. recombinant CYP2C9, luciferin-H conversion, luminescence; hits give high values; factor 1 = untreated enzyme, 0 = blocked. activation factor at 5 µM. P11712. actives 1.4% (n = 96,000);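 active = activation factor of 2 or more for CYP2C9 at a 5 µM dose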;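 note: 0 = sulfaphenazole-blocked wells and 1 = vehicle-only wells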
CYP2C9 inhib: blocks human cytochrome P450 2C9; P11712; CYP2C9 Supersomes, luciferin-H conversion, luminescence; inhibition, % at 5 µM; actives 20% (n = 96,000);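 active = blocking of liver enzyme CYP2C9 beyond about 50% at 5 µM, limit read from the data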
CYP2C19 act: cytochrome P450 2C19 (human) activation; recombinant CYP2C19, luciferin-H EGE luminescence; hits give high values; 0 = fully inhibited enzyme, 1 = untreated enzyme; activation factor at 5 µM; 96,000 tested, under 10 active;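 active = activation factor of at least 2 at 5 µM in the primary screen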;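 note: 0 = wells with 2.5 mM tranylcypromine and 1 = vehicle-only wells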
Numbers without * were called inactive.

For CC(=O)NS(=O)(=O)c1ccc(NS(=O)(=O)c2ccc(F)cc2)cc1 the results were E coli WT exp -11, CYP2C19 inhib 3, Ecoli tolC -2, CYP2C9 activ 0.4, CYP2C9 inhib 59* and CYP2C19 act 1.
Screening CC(=O)c1cccc(NS(=O)(=O)N(C)C)c1 returned E coli WT exp 3, CYP2C19 inhib -12, Ecoli tolC -7, CYP2C9 activ 1.2, CYP2C9 inhib -18 and CYP2C19 act 1.1.
For COc1ccc(N2CCN(C(=O)c3ccncc3)CC2)cc1 the results were E coli WT exp -2, CYP2C19 inhib 79*, CYP2C9 activ 0.6, CYP2C9 inhib 39 and CYP2C19 act 0.2.
O=C(CSc1ccccn1)Nc1ccc(Br)cn1 was read as E coli WT exp 7, CYP2C19 inhib 54*, Ecoli tolC 6, CYP2C9 activ 0.9, CYP2C9 inhib 15 and CYP2C19 act 0.5.
Screening O=C(CSc1nnc(-c2ccco2)o1)NC1CCCCCC1 returned E coli WT exp 2, CYP2C19 inhib 75*, Ecoli tolC 8, CYP2C9 activ 0.8, CYP2C9 inhib 22 and CYP2C19 act 0.2.
For Clc1ccc(-c2nn3c(-c4cccc(Cl)c4)nnc3s2)cc1 the results were CYP2C19 inhib 60*, Ecoli tolC 19, CYP2C9 activ 0.8, CYP2C9 inhib 24 and CYP2C19 act 0.4.
`CCc1nc(-c2ccccc2O)n(-c2ccccc2)n1` gave E coli WT exp 2, CYP2C19 inhib 74*, Ecoli tolC 9, CYP2C9 activ 0.8, CYP2C9 inhib 18 and CYP2C19 act 0.3.
CCCN1Cc2cccc(C(=O)Nc3cc(OC)cc(OC)c3)c2C1=O was read as E coli WT exp -11, CYP2C19 inhib 12, Ecoli tolC 2, CYP2C9 activ 0.5, CYP2C9 inhib 46 and CYP2C19 act 0.9.
For CCCc1nn(C)c2c1C(c1cccnc1)C(C#N)=C(N)O2 (stereo not drawn) the results were E coli WT exp 3, CYP2C19 inhib -8, Ecoli tolC 17, CYP2C9 activ 1, CYP2C9 inhib 1 and CYP2C19 act 1.1.
COC(=O)C(CC(=O)c1ccc(Cl)cc1)c1ccc(C(C)C)cc1 (stereo not drawn) was read as E coli WT exp 1, CYP2C19 inhib 2, CYP2C9 activ 1.2, CYP2C9 inhib -25 and CYP2C19 act 1.
For O=C(COC(=O)c1ccccn1)Nc1cccc(Cl)c1 the results were E coli WT exp 7, CYP2C19 inhib 30, Ecoli tolC 2, CYP2C9 activ 0.9, CYP2C9 inhib 14 and CYP2C19 act 0.7.
For CCc1ccc(N2CC(C(=O)N/N=C/c3cccc([N+](=O)[O-])c3)CC2=O)cc1 (stereo not drawn) the results were E coli WT exp -5, CYP2C19 inhib 16, CYP2C9 activ 0.3, CYP2C9 inhib 69* and CYP2C19 act 0.8.
Screening CCc1cccc(OCCCN2C(=O)NC(C)(C)C2=O)c1 returned E coli WT exp 1, CYP2C19 inhib 92*, CYP2C9 activ 0.4, CYP2C9 inhib 60* and CYP2C19 act 0.1.
For O=C(CC(NCCc1ccccc1)C(=O)O)Nc1ccc(O)cc1 (stereo not drawn) the results were E coli WT exp 4, CYP2C19 inhib -2, CYP2C9 activ 1, CYP2C9 inhib 2 and CYP2C19 act 1.
COc1cc(NC(=O)Cc2ccccc2OC)cc(OC)c1 was read as E coli WT exp 5, CYP2C19 inhib 51*, Ecoli tolC -13, CYP2C9 activ 0.7, CYP2C9 inhib 30 and CYP2C19 act 0.5.
`CC(=O)/C(=N/Nc1cccc(C)c1)N1CCOCC1` gave E coli WT exp 4, CYP2C19 inhib 67*, CYP2C9 activ 0.3, CYP2C9 inhib 68* and CYP2C19 act 0.3.
Screening O=C(C1CC1c1ccccc1)N1CCN(c2cccc(Cl)c2)CC1 (stereo not drawn) returned E coli WT exp -8, CYP2C19 inhib 60*, Ecoli tolC 11, CYP2C9 activ 0.5, CYP2C9 inhib 47 and CYP2C19 act 0.4.
For Cc1c(C(=O)N(C)Cc2ccccc2)oc2ccc(S(=O)(=O)N3CCCC3)cc12 the results were E coli WT exp -37, CYP2C19 inhib 43, Ecoli tolC 35, CYP2C9 activ 0, CYP2C9 inhib 95* and CYP2C19 act 0.6.
CCCCn1nnnc1SCC(=O)NNC(=O)C1CCCCC1 was read as E coli WT exp 2, CYP2C19 inhib 10, CYP2C9 activ 0.9, CYP2C9 inhib 6 and CYP2C19 act 0.9.
CC(=O)Nc1nc(C)c(Oc2ccccc2)c(=O)[nH]1 was read as E coli WT exp -1, CYP2C19 inhib -6, Ecoli tolC -17, CYP2C9 activ 1.1, CYP2C9 inhib -8 and CYP2C19 act 1.1.
For O=S(=O)(c1cccc(Cl)c1Cl)N1CCCCC1 the results were E coli WT exp 12, CYP2C19 inhib 83*, Ecoli tolC 11, CYP2C9 activ 2.7*, CYP2C9 inhib -170 and CYP2C19 act 0.2.
Cc1nnc(NC(=O)c2ccc(C)c(S(=O)(=O)N3CCCCCC3)c2)s1 was read as E coli WT exp -5, CYP2C19 inhib -4, Ecoli tolC 0, CYP2C9 activ 1.1, CYP2C9 inhib -9 and CYP2C19 act 1.
For CCOc1cc(S(=O)(=O)NCCc2ccccc2C)c(OCC)cc1-n1cnnn1 the results were E coli WT exp -16, CYP2C19 inhib 84*, Ecoli tolC 39, CYP2C9 activ 0.1, CYP2C9 inhib 89* and CYP2C19 act 0.2.
`CCCCC(=O)Nc1ccc(C(=O)Nc2nnc(COC)s2)cc1` gave E coli WT exp -8, CYP2C19 inhib 10, CYP2C9 activ 0.7, CYP2C9 inhib 29 and CYP2C19 act 0.9.
`CCC(=O)N1c2ccc(S(=O)(=O)N(CCO)Cc3ccccc3)cc2CC1C` (stereo not drawn) gave E coli WT exp -6, CYP2C19 inhib 52*, Ecoli tolC 3, CYP2C9 activ 0.4, CYP2C9 inhib 56* and CYP2C19 act 0.5.
For Cc1ccc(S(=O)(=O)NCC(=O)N2CCC(C)CC2)cc1 the results were E coli WT exp -4, CYP2C19 inhib 72*, Ecoli tolC 1, CYP2C9 activ 1, CYP2C9 inhib -3 and CYP2C19 act 0.3.
Screening COCCn1nnnc1C(c1ccc(C(F)(F)F)cc1)N1CCOCC1 (stereo not drawn) returned E coli WT exp 5, CYP2C19 inhib 27, CYP2C9 activ 0.9, CYP2C9 inhib 13 and CYP2C19 act 0.7.
COC(=O)c1ccc(CSc2nnc3n(Cc4ccccc4OC)c(=O)c4ccccc4n23)o1 was read as CYP2C19 inhib 72*, Ecoli tolC 1, CYP2C9 activ 0.3, CYP2C9 inhib 74* and CYP2C19 act 0.3.
`CCOC(=O)c1ccc2[nH]c3c(c2c1)CCCC3C(=O)OCC` (stereo not drawn) gave E coli WT exp -2, CYP2C19 inhib 89*, CYP2C9 activ 0.2, CYP2C9 inhib 82* and CYP2C19 act 0.1.
`CC(C)CC(=O)Nc1ccc(C(=O)NNC(=O)C(c2ccccc2)c2ccccc2)cc1` gave E coli WT exp -3, CYP2C19 inhib 18, CYP2C9 activ 0.7, CYP2C9 inhib 29 and CYP2C19 act 0.8.
